Data from publication PMC8033778 (ACS Pharmacology & Translational Science, 2021).

Test: In vivo stability of 18F-labeled Tz-derivatives
Settings: naïve mice, plasma 30 min p.i., radio-TLC, n = 4
Procedure, shortened: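 Naïve mice received the 18F-labeled tetrazine. Blood was collected after 30 min and plasma analysed by radio-TLC. Stability is expressed as the fraction (%) of radioactivity corresponding to intact compound (n = 4).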

- in vivo stability (% intact [18F]Tz after 30 min): 26%
Structure (SMILES): Cc1nnc(-c2ccc(OCc3cn(CC[18F])nn3)cc2)nn1 [[^18F]5, 3-(4-((1-(2-[18F]Fluoroethyl)-1H-1,2,3-triazol-4-yl)methoxy)phenyl)-6-methyl-1,2,4,5-tetrazine]
